Data from ChEMBL document CHEMBL3877328, “Identification of allosteric binding sites for PI3Kα oncogenic mutant specific inhibitor design” (Bioorg Med Chem, 2017).

Experiments:
[1] = biological target: T1, Phosphatidylinositol 4,5-bisphosphate 3-kinase catalytic subunit alpha isoform (Homo sapiens, UniProt P42336); test: Inhibition of full length PI3Kalpha (unknown origin) assessed as reduction in PIP3 formation at 100 uM using PIP2 as substrate after 45 mins by fluorescence polarization assay relative to control
In short: (§1)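 Wild-type PI3Kα, either full-length or the p110α/niSH2 construct used for crystallography. Protein was co-expressed in Sf9 cells from p110α and p85α (or niSH2) viruses at MOI ratio 3:2, with J-32 in the medium, and harvested at 48 h. Fragments were added from 10% (v/v) DMSO dilutions and screened at 100 μM. Reactions held 10 μM PIP2 and 25 μM ATP, 45 min at room temperature. PIP3 formation was read by fluorescence polarization.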

[2] = biological target: PI3-kinase p110-alpha/p85-alpha (Homo sapiens) (UniProt P27986+P42336); test: Inhibition of wild type PI3K p110alpha/p85alpha niSH2 (unknown origin) expressed in baculovirus infected sf9 cells assessed as reduction in PIP3 formation at 100 uM using PIP2 as substrate after 45 mins by fluorescence polarization assay relative to control; in short: as §1
[3] = biological target: T1, Phosphatidylinositol 4,5-bisphosphate 3-kinase catalytic subunit alpha isoform; test: Inhibition of full length PI3Kalpha (unknown origin) assessed as reduction in PIP3 formation using PIP2 as substrate after 45 mins by fluorescence polarization assay
In short: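 Wild-type full-length p110α/p85α PI3Kα, baculovirus-expressed in Sf9 cells, purified. Fluorescence polarization kit detecting PIP3 formation. Reaction with 10 μM PIP2 and 25 μM ATP, 45 min at room temperature. Fragments diluted in 10% (v/v) DMSO. Single-point screen at 100 μM; IC50 from dose-response curves over increasing fragment concentrations.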

T1 sequence (P42336 whole entry, the tested form may be a part, canonical isoform): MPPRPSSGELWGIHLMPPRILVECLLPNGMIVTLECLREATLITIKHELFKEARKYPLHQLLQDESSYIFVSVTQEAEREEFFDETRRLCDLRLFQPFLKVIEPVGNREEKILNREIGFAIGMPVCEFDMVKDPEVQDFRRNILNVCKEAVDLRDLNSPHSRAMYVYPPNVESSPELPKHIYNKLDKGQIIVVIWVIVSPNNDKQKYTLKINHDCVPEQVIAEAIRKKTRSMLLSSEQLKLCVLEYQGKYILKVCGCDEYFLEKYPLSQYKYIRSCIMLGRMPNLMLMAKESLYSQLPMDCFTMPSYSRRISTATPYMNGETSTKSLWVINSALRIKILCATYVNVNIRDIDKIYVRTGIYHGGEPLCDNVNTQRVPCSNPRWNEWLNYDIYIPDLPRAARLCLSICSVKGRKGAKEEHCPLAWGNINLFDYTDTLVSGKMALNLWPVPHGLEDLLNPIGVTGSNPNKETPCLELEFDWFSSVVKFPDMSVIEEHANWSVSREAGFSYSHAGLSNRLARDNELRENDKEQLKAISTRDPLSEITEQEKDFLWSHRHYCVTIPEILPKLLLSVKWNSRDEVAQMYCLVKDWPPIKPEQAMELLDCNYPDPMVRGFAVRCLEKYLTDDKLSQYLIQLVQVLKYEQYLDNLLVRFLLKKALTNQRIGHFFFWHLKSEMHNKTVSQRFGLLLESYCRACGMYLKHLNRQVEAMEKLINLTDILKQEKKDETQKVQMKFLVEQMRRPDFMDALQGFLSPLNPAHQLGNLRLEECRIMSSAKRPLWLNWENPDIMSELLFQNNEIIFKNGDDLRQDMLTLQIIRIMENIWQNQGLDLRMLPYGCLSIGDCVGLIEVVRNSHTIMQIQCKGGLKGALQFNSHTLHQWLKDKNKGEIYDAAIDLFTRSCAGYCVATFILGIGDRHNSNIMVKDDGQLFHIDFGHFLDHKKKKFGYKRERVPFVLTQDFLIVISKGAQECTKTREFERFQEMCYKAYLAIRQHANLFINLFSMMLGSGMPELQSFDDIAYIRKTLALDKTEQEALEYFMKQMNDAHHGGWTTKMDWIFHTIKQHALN

Compound | inhibition [1] | inhibition [2] | IC50 [3]
NS(=O)(=O)c1ccccc1Cl | < 25% | < 25% | 
Oc1ccccc1O [CATECHOL] | 87% |  | 33 µM
O=C(O)c1ccccc1O | < 25% | < 25% | 
O=C(O)CCc1ccc(O)cc1 | < 25% | < 25% | 
O=c1[nH]c(=O)c2nccnc2[nH]1 | < 25% | < 25% | 
Oc1cccnc1 | < 25% | < 25% | 
Nc1ccc2c(c1)CN=N2 | < 25% | < 25% | 
COc1ccccc1C(=O)O | < 25% | < 25% | 
Nc1ccc2[nH]c(C(F)(F)F)nc2c1 | < 25% | < 25% | 
N#Cc1cccc(N)c1 | < 25% | < 25% | 
O=c1[nH]cc(F)c(=O)[nH]1 | < 25% | < 25% | 
CC(C)(C)OC(=O)N1CCC(N)CC1 | < 25% | < 25% | 
OC1CCC(O)CC1 (configuration not stated) | < 25% | < 25% | 
CC1C(=O)CCCC1=O | < 25% | < 25% | 
Cc1cccc(N)n1 | < 25% | < 25% | 
Cc1ccnc(N)c1[N+](=O)[O-] | < 25% | < 25% | 
Nc1nc2ccccc2[nH]1 | < 25% | < 25% | 
Nc1ccccc1CO | < 25% | < 25% | 
Cc1cc2ccccc2[nH]1 | < 25% | < 25% | 
Cc1cc(C)nc(N)c1 | < 25% | < 25% | 
Cc1c(N)cccc1N | 92% |  | 20 µM
